Data on 2 compounds can be found in PMC3018560 (Antiviral research, 2010).

The conditions of series [1]: mouse; ref Alonzi et al., 2008; cited from earlier work.
In series [2] the test system is HIV. Particulars: anti-HIV agent, patients; ref Fischl et al., 1994; cited from earlier work.
Series [3] concerns DENV (serotype 2, TSV01 strain). As to the kind of experiment: Dengue viremia model in AG129 mouse, plasma virus titer by plaque assay. Type of series: in vivo. Particulars: AG129 mice. In outline: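 AG129 mice (lacking type I and type II interferon receptors), 7 to 8 weeks old, 6 per dosing group, challenged i.p. with 5×10^6 pfu/mouse. Ribavirin dosed once daily and imino sugars twice daily at 12 hr intervals for 3 consecutive days post-infection; PBS to controls. Plasma virus titer by plaque assay on blood drawn day 3. Reported as average and standard deviation; student t test versus PBS control.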

The conditions of series [4]: human; ref Lindahl et al., 2005; cited from earlier work.

For the compound `CCCCN1C[C@H](O)[C@@H](O)[C@H](O)[C@H]1CO` [NBDNJ], the T1/2 in series [1] is on record as 1.34 h. The “Antiviral efficacy in phase II clinical trial” value in series [2] is given as “did not demonstrate any antiviral efficacy”.

As for `NC(=O)c1ncn([C@@H]2O[C@H](CO)[C@@H](O)[C@H]2O)n1` [ribavirin], in series [3] (ribavirin dose raised from 40mg/kg to 80mg/kg), the “Effect on viremia of dose increase” value is given as “did not improve its antiviral effect”. The Effect on viremia entry in series [3] (ribavirin oral 40mg/kg once daily alone, 3 days (Fig. 5A)) is on record as “did not reduce viremia”. Moreover, the Systematic concentration in series [4] is given as ~ 15 μM.
